20 compounds from ChEMBL document CHEMBL1147752, “Pyrazoloheteroaryls: novel p38alpha MAP kinase inhibiting scaffolds with oral activity” (Bioorg Med Chem Lett, 2006) can be followed below.

The term IC50 denotes the concentration needed to halve the response being measured. A high value points to a need for much substance. The inhibition in vivo is the percentage by which the read-out fell short of the control. As usually defined, the half-life is how long it takes for the measured level to halve. The low end stands for fast loss, the high end for slow loss. Usually Cmax stands for the maximum level reached in the sampled fluid or tissue. Usually bioavailability stands for the share of a dose that reaches the circulation, judged against a reference dose that is usually intravenous. A higher bioavailability goes with much systemic uptake. One may read the inhibition as the relative decrease from the control value, in per cent. Broadly, the AUC is concentration integrated over time.

The target of data set [1] is Mitogen-activated protein kinase 14 (Mus musculus, UniProt P47811). As to the kind of experiment: Inhibitory activity against murine p38-alpha MAPK. A digest of the protocol: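 Kinase assay with phosphorylated His-tagged p38α MAP kinase of murine origin (10 ng/well). Substrate was immobilised GST-ATF-2, with 120 µM cold ATP present. Result expressed as IC50 (nM).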

The subject of another data set is Mus musculus. As to the kind of experiment: Inhibition of LPS-induced TNFalpha release in mouse at 20 mg/kg, po. It counts as functional. Conditions: OF1. A digest of the protocol:
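Female OF1 mice, eight weeks old, given compound orally by gavage as a DMSO/cornoil solution at 20 mg/kg. One hour after dosing, LPS (20 mg/kg) injected iv to stimulate TNF-α release into plasma. Blood collected one hour later; plasma TNF-α measured by mouse-specific ELISA; reported as % inhibition.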

Data set [2] relates to Rattus norvegicus. The data set is described as follows: Inhibition of adjuvant-induced arthritis in rat at 25 mg/kg, po. Type of data set: functional. Conditions: Wistar. A digest of the protocol:
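Female Wistar rats immunized with Mycobacterium tuberculosis on day 0. Compound dosed orally at 25 mg/kg twice daily from day 14 to day 20. Joint swelling measured on day 20; paw swelling inhibition expressed as %.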

Data set [3] can be described thus: Half life in rat. It counts as ADME, organism-based. To be noted: in vivo.
The nature of data set [4]: Cmax in rat administered at 1 mg/kg, po. Also on record: dose 1 mg/kg, route oral. Conditions: in vivo. It counts as ADME, organism-based.
Data set [5] is described as follows: Oral bioavailability in rat. It counts as ADME, organism-based. To be noted: in vivo.
For data set [6], the system named is Rattus norvegicus. The data set is described as follows: Inhibition of collagen-induced arthritis in rat at 10 mg/kg, po. It counts as functional. A digest of the protocol: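 Collagen-induced arthritis in rats. Compounds given orally once daily (q.d.) for 10 days; swelling inhibition recorded.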
The target in data set [7] is T1, Fibroblast growth factor receptor (Homo sapiens, UniProt P22607+P11362+P22455+P21802). As to the kind of experiment: Inhibition of FGFR at 10 uM. It counts as protein assay.
Data set [8] deals with Mast/stem cell growth factor receptor Kit (Homo sapiens) (UniProt P10721). As to the kind of experiment: Inhibition of c-Kit at 10 uM.
Data set [9] addresses T2, Receptor tyrosine-protein kinase erbB-2 (Homo sapiens, UniProt P04626). The data set is described as follows: Inhibition of HER2 at 10 uM.
The target of data set [10] is Mitogen-activated protein kinase 9 (Homo sapiens, UniProt P45984). The data set is described as follows: Inhibitory activity against JNK2.
The target of data set [11] is T3, Epidermal growth factor receptor (Homo sapiens, UniProt P00533). To be noted: 10 uM.
For data set [12], the target named is Insulin-like growth factor 1 receptor (Homo sapiens) (UniProt P08069). The data set is described as follows: Inhibition of IGF1R at 10 uM.
A short description of data set [13]: AUC in rat. Type of data set: ADME, organism-based. Conditions: plasma.
Data set [14] deals with Cyclin-dependent kinase 1 (Homo sapiens) (UniProt P06493). The data set is described as follows: Inhibition of CDK1 at 10 uM.
In data set [15] the target is Hepatocyte growth factor receptor (Homo sapiens, UniProt P08581). The data set is described as follows: Inhibitory activity against c-Met.
Data set [16] concerns the target T1, Fibroblast growth factor receptor. The data set is described as follows: Inhibitory activity against FGFR. It counts as protein assay.
Data set [17] concerns the target T2, Receptor tyrosine-protein kinase erbB-2. As to the kind of experiment: Inhibitory activity against HER2.
Data set [18] concerns the target RAF proto-oncogene serine/threonine-protein kinase (Homo sapiens) (UniProt P04049). As to the kind of experiment: Inhibition of c-Raf at 10 uM.
Data set [19] deals with T3, Epidermal growth factor receptor. As to the kind of experiment: Inhibitory activity against HER1.

Sequence of Mitogen-activated protein kinase 9 (P45984 whole entry): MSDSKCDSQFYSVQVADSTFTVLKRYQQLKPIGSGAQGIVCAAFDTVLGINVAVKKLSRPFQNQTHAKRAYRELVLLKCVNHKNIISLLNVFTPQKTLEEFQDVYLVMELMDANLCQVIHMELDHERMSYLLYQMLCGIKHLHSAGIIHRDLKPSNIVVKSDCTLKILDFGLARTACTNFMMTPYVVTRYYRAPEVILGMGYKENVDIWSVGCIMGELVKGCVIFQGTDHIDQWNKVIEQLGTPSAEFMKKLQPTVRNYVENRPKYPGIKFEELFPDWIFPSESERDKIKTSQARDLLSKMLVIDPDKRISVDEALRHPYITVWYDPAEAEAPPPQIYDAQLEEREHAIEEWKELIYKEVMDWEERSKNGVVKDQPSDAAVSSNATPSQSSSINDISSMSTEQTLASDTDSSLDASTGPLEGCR
Sequence of Mitogen-activated protein kinase 14 (P47811 whole entry): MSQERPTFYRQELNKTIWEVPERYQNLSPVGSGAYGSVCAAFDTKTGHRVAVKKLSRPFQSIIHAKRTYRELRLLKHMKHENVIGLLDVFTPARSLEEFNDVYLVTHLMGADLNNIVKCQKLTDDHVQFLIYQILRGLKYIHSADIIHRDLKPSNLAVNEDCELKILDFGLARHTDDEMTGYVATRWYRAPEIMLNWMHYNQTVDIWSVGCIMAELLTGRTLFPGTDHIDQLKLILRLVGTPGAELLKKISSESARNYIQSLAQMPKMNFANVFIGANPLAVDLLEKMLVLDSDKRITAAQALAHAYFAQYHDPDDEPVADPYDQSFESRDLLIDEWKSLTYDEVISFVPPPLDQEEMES
Sequence of Insulin-like growth factor 1 receptor (Homo sapiens) (P08069 31-736 limits assumed): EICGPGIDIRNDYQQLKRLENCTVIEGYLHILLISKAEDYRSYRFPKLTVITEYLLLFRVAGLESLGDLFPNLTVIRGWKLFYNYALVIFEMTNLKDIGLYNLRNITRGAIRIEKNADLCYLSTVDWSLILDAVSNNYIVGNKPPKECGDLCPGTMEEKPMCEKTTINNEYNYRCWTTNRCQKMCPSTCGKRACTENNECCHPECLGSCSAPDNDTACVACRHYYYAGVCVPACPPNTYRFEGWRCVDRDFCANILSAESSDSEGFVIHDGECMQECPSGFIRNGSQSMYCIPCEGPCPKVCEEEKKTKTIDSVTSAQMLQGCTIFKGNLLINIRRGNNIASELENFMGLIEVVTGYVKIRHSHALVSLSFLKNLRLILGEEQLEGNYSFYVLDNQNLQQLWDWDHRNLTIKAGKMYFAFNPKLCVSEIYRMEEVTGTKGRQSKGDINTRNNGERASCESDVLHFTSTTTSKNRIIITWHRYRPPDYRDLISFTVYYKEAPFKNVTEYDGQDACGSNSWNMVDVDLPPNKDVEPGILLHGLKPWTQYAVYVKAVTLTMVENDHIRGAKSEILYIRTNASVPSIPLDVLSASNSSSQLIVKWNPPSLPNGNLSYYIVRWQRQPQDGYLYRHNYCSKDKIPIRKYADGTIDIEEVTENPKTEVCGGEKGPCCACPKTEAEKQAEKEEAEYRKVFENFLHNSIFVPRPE
Sequence of Insulin-like growth factor 1 receptor (Homo sapiens) (P08069 741-1367 limits assumed): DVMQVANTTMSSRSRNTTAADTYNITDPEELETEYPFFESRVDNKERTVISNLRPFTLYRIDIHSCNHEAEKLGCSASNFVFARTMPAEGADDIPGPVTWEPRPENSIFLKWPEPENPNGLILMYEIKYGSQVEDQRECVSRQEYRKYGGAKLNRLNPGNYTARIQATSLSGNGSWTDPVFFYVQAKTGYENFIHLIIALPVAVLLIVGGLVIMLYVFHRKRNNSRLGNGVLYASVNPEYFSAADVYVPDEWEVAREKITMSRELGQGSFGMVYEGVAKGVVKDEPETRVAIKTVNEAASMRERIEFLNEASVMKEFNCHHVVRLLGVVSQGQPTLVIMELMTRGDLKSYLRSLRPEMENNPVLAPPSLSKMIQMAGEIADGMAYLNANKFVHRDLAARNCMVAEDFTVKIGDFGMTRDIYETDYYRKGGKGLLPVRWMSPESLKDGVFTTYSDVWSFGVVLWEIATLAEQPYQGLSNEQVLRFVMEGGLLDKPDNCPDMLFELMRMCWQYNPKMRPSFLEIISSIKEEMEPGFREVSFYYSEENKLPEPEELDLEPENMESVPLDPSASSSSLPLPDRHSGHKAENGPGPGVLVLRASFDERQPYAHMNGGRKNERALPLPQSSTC
T2 sequence (P04626 whole entry): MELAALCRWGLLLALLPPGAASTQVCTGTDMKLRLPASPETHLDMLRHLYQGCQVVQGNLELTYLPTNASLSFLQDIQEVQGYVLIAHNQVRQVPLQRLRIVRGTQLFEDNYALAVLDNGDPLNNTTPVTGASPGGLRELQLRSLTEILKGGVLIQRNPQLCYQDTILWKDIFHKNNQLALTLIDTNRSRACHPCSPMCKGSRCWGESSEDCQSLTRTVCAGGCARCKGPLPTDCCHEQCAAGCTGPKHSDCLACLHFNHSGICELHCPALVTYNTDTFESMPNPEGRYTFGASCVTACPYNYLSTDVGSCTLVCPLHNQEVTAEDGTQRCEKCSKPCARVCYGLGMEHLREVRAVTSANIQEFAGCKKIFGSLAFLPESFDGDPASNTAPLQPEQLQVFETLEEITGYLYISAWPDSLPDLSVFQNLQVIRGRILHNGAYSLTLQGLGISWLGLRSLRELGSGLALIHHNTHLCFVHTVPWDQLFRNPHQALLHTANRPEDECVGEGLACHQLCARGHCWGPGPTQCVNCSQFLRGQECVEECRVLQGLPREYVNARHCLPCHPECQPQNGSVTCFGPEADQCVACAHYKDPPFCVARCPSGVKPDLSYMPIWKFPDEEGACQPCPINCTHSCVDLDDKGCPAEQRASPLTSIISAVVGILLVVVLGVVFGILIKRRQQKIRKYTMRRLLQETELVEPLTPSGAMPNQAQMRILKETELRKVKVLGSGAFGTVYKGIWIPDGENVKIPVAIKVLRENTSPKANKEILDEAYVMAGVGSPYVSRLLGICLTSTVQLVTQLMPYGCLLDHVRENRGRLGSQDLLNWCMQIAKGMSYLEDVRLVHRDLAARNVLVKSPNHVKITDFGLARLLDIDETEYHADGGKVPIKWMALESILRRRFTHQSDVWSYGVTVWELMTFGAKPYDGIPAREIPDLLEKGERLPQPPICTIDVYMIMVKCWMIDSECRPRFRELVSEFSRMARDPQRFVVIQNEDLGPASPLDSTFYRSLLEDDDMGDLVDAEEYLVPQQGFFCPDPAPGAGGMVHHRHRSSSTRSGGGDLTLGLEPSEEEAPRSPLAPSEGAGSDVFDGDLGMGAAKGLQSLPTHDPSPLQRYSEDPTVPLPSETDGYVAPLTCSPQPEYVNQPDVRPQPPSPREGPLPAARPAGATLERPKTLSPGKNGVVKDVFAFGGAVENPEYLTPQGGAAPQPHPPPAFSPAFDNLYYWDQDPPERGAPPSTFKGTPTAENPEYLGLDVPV
T3 sequence (P00533 whole entry): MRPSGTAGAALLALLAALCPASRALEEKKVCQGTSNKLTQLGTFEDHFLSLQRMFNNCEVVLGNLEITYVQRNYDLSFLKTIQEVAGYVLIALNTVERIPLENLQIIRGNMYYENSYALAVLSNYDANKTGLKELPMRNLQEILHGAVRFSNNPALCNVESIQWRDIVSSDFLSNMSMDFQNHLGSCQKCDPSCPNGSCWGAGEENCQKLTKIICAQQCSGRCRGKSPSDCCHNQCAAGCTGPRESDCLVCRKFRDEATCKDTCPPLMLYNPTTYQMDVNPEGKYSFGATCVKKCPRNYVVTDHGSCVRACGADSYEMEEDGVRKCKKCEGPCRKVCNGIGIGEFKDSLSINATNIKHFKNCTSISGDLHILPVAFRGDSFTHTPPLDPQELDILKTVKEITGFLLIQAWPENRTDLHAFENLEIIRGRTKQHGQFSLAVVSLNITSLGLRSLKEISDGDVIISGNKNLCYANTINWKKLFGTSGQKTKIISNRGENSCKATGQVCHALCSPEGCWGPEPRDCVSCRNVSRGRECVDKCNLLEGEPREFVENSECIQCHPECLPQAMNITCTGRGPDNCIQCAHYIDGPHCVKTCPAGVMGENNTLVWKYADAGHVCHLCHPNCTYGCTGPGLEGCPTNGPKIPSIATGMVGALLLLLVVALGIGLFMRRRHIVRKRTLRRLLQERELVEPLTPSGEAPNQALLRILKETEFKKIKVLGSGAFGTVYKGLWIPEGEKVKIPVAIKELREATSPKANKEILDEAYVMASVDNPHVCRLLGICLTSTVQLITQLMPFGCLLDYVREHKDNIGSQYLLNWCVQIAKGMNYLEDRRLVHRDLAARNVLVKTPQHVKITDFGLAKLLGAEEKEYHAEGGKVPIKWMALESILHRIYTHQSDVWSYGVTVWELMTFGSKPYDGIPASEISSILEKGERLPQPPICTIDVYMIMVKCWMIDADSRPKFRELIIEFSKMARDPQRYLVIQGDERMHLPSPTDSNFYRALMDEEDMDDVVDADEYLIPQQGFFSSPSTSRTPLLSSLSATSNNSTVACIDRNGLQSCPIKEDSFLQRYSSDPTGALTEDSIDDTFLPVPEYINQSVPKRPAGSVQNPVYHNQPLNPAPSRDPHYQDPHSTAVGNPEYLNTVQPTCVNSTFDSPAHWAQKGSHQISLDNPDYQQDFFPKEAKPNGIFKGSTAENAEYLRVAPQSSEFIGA
Sequence of Cyclin-dependent kinase 1 (Homo sapiens) (P06493 whole entry, looked up): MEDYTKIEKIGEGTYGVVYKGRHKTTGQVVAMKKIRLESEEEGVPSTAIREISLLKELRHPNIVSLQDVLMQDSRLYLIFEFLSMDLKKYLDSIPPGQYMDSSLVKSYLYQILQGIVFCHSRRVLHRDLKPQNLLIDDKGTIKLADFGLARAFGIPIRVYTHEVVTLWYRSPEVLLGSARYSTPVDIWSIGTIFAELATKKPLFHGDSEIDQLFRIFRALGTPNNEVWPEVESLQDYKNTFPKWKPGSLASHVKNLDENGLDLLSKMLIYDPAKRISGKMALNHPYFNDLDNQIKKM

As for `COc1ccc(C(=O)NC2CCOCC2)cc1-c1[nH]nc2nc(Nc3ccc(F)cc3F)ccc12`, inhibition in [1] was half-maximal at 0.7 nM (IC50). In the data set with Mus musculus, this compound yielded an inhibition in vivo at 20 mg/kg of 97%. Also, the inhibition in vivo at 25 mg/kg in the data set with Rattus norvegicus [2] was found to be 28%. In [3], this compound gave a half-life of 1.4 h. Besides, in [4], the highest level (Cmax) was 6 nM. The compound further gave a bioavailability in [5] of 22%.

Consider `COc1ccc(CNC2CCOCC2)cc1-c1n[nH]c2nc(Nc3ccc(F)cc3F)ccc12`, for which, in data set [1], the IC50 is 94 nM. Testing at 20 mg/kg with Mus musculus gave an inhibition in vivo of 80%. Further, the inhibition in vivo at 25 mg/kg with Rattus norvegicus [2] was 46%. Moreover, the inhibition in vivo at 10 mg/kg in the data set with Rattus norvegicus [6] worked out at 10%.

Turning to `COc1ccc(CCC(C)(C)N)cc1-c1[nH]nc2nc(Nc3ccc(F)cc3F)ncc12`, the IC50 in data set [1] was found to be 43 nM. Moreover, at 20 mg/kg the inhibition in vivo in the data set on Mus musculus was 68%.

Regarding `COc1ccc(C(=O)O)cc1-c1[nH]nc2nc(Nc3ccc(F)cc3F)ccc12`, half-maximal inhibition in data set [1] (IC50) was put at 200 nM.

Compound `COc1ccc(CCC(C)(C)N)cc1-c1[nH]nc2nc(Nc3ccc(F)cc3F)cnc12` showed an IC50 in data set [1] of 29 nM. This compound came in with an inhibition in vivo at 20 mg/kg in the data set with Mus musculus of 0%.

`COc1ccc(C(=O)N2CCNCC2)cc1-c1[nH]nc2nc(Nc3ccc(F)cc3F)ccc12` had an IC50 in [1] of 280 nM. Further, in the data set on Mus musculus, the inhibition in vivo at 20 mg/kg worked out at 3%.

In data set [1], `COc1ccc(C#CCN2CCN(C)CC2)cc1-c1[nH]nc2nc(Nc3ccc(F)cc3F)ncc12` yielded an IC50 of 0.9 nM. Moreover, in the data set on Mus musculus, the inhibition in vivo at 20 mg/kg was found to be 96%.

Turning to `COc1ccc(C#CC(C)(C)O)cc1-c1[nH]nc2nc(Nc3ccc(F)cc3F)cnc12`, the IC50 was 7 nM in [1] and more than 100000 nM in data set [10]. Moreover, the inhibition in vivo at 20 mg/kg in the data set with Mus musculus is 98%. In the data set with Rattus norvegicus [2], the inhibition in vivo at 25 mg/kg came to 41%. The compound also displayed an inhibition in vivo at 10 mg/kg with Rattus norvegicus [6] of 57%. The inhibition in data set [7] was -5%; in data set [8] it was 0%; in [9], 0%; in data set [11], 0%. The compound further returned a Cmax in data set [4] of 160 nM. The bioavailability in data set [5] was 22%.

As for `COc1ccc(CCC(C)(C)O)cc1-c1[nH]nc2nc(Nc3ccc(F)cc3F)ncc12`, the IC50 in data set [1] turned out to be 47 nM. The compound further yielded an inhibition in vivo at 20 mg/kg in the data set on Mus musculus of 98%. In the data set on Rattus norvegicus [2], the inhibition in vivo at 25 mg/kg turned out to be 36%.

In data set [1], `COc1ccc(CCC(C)(C)N)cc1-c1[nH]nc2nc(Nc3ccc(F)cc3F)ccc12` came in with an IC50 of 33 nM. At 20 mg/kg the inhibition in vivo in the data set on Mus musculus was 78%. Also, the inhibition in vivo at 25 mg/kg with Rattus norvegicus [2] is 9%. In [4], this compound displayed a Cmax of 11 nM. For the same compound, the bioavailability in data set [5] was 20%.

In data set [1], `COc1ccc(C#CC(C)(C)O)cc1-c1[nH]nc2nc(Nc3ccc(F)cc3F)ncc12` returned an IC50 of 19 nM. Besides, the inhibition in vivo at 20 mg/kg with Mus musculus is 98%. For the same compound, the inhibition in vivo at 25 mg/kg in the data set on Rattus norvegicus [2] stood at 34%.

As for `COc1ccc(C(=O)NC2CCCC2)cc1-c1[nH]nc2nc(Nc3ccc(F)cc3F)ccc12`, the IC50 in data set [1] amounted to 5 nM. Further, the inhibition in vivo at 20 mg/kg with Mus musculus amounted to 97%. For the same compound, the inhibition in vivo at 25 mg/kg with Rattus norvegicus [2] came to 34%. The same compound showed a half-life in data set [3] of 1.6 h. Moreover, the Cmax in [4] came out at 6 nM. Further, the bioavailability in data set [5] worked out at 26%.

Take `COc1ccc(C#CC(C)(C)N)cc1-c1[nH]nc2nc(Nc3ccc(F)cc3F)ccc12`: the IC50 was found to be 20 nM in [1] and 100000 nM in data set [10]. In addition, in the data set on Mus musculus, 20 mg/kg produced 98% inhibition in vivo. Moreover, the inhibition in vivo at 25 mg/kg with Rattus norvegicus [2] is 49%. Further, in the data set on Rattus norvegicus [6], the inhibition in vivo at 10 mg/kg was found to be 85%. The inhibition in data set [12] and in [14] was 0% in each case. The peak level in data set [4] (Cmax) was 52 nM. Further, in data set [5], the bioavailability is 95%. This compound returned an AUC in data set [13] of 422 ng·h/mL.

Turning to `COc1ccc(CCCN2CCN(C)CC2)cc1-c1[nH]nc2nc(Nc3ccc(F)cc3F)ncc12`, the IC50 in data set [1] amounted to 14 nM. The same compound showed an inhibition in vivo at 20 mg/kg with Mus musculus of 73%.

In [1], `COc1ccc(C#CCN(C)C)cc1-c1[nH]nc2nc(Nc3ccc(F)cc3F)ncc12` yielded an IC50 of 0.6 nM. This compound came in with an inhibition in vivo at 20 mg/kg in the data set on Mus musculus of 96%.

Consider `COc1ccc(CCC(C)(C)O)cc1-c1[nH]nc2nc(Nc3ccc(F)cc3F)cnc12`, for which the IC50 in data set [1] was found to be 21 nM. The compound further came in with an inhibition in vivo at 20 mg/kg in the data set on Mus musculus of 94%.

In the case of `COc1ccc(C#CC(C)(C)N)cc1-c1[nH]nc2nc(Nc3ccc(F)cc3F)ncc12`, the IC50 stood at 12 nM in data set [1]; 1500 nM in data set [15]; 10000 nM in data set [16]; 5000 nM in [17]; 8300 nM in data set [10]; 5200 nM in data set [19]. The same compound came in with an inhibition in vivo at 20 mg/kg with Mus musculus of 85%. The inhibition in vivo at 25 mg/kg in the data set on Rattus norvegicus [2] came out at 69%. This compound gave an inhibition in vivo at 10 mg/kg with Rattus norvegicus [6] of 75%. The inhibition in data set [12] and in data set [18] was 0% each time. Besides, in [5], the bioavailability was 16%. The same compound had an AUC in data set [13] of 512 ng·h/mL.

Regarding `COc1ccc(CNC2CCCC2)cc1-c1[nH]nc2nc(Nc3ccc(F)cc3F)ccc12`, half-maximal inhibition in [1] (IC50) required 58 nM. Further, in the data set with Mus musculus, the inhibition in vivo at 20 mg/kg was 38%.

For `COc1ccc(C#CC(C)(C)N)cc1-c1[nH]nc2nc(Nc3ccc(F)cc3F)cnc12`, the IC50 in data set [1] came to 10 nM. In the data set with Mus musculus, testing at 20 mg/kg gave an inhibition in vivo of 98%. In addition, the inhibition in vivo at 25 mg/kg in the data set with Rattus norvegicus [2] stood at 37%. In data set [3], this compound gave a half-life of 2.6 h. For the same compound, the bioavailability in data set [5] was 9%.

`COc1ccc(CCCN(C)C)cc1-c1[nH]nc2nc(Nc3ccc(F)cc3F)ncc12` showed an IC50 in data set [1] of 11 nM. 20 mg/kg produced 93% inhibition in vivo in the data set on Mus musculus.
